Assay results from paper PMC3924180 (Analytical chemistry, 2013).

Experiments:
[1] = test system: protein tyrosine phosphatase (PTP); assay: Single cell phosphatase activity assay; type: cell-based, human; conditions: BEAS-2B cells pretreated with the inhibitor; abstract
Procedure, shortened: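 BEAS-2B cells grown in KGM on glass-coverslip chambers, kept at 37 °C under warm ECB (HEPES buffer, pH 7.4). Microinjected with fluorescent phosphopeptide substrate pTS13 and laser-lysed after 60 s. Contents were electrokinetically loaded and separated by CE-LIF in borate/SDS/NaCl, pH 7.4. Dephosphorylation was taken as the […] peak area over the combined pTS13 + TS13 areas. Treated and untreated cells were compared by bootstrapping (10,000 samples).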

[2] = test system: protein tyrosine phosphatase (PTP); assay: Single cell phosphatase activity assay; type: cell-based, human; conditions: primary hAECs pre-incubated with the inhibitor; abstract

| Compound | inhibition relative to PTP activity in untreated controls [1] | median PTP inhibition [2] |
| --- | --- | --- |
| O=C1C=Cc2ccccc2C1=O [1,2-naphthoquinone] | 100% | 87% |
| [Zn+2] [Zn^2+] | 69% | 88% |
| pervanadate | 76% | 91% |
